In general, inhibition refers to the percentage by which the read-out fell short of the control. A high value points to strong suppression.

For one experiment, the system named is MDA-MB-435. The experiment is described as follows: Cytotoxicity against human MDA-MB-435 cells assessed as cell growth at 10 uM after 48 hrs by MTT assay relative to untreated control. It is filed as functional. The settings on record: MDA-MB-435, 48 h, read-out: Activity. Summed up: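 Melanoma lines grown at 37 °C in humidified 5% CO2: MDA-MB-435 in DMEM/Ham's F12 1:1 with 10% FCS and antibiotics, SK-MEL-2 in RPMI-1640 with 10% FCS. Cells plated 24 h, then exposed 48 h to 100–0.01 µM (dilutions from fresh 100 µM stock in medium). MTT 0.5 mg/mL added for 4 h, crystals dissolved in EtOH/DMSO 1:1, absorbance read at 540 nm. Mean ± SD of three independent experiments.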

The species entered for a further experiment is Ovis aries. In words: Inhibition of sheep brain tubulin polymerization at 100 uM after 40 mins by DAPI staining-based fluorescence assay. Summed up: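 Microtubular protein was purified from sheep brain by two assembly/disassembly cycles (37 °C/0 °C) in MES buffer (100 mM MES pH 6.6, 1 mM EGTA, 0.5 mM MgCl₂). Compound in DMSO was added to 10 µM tubulin with 10 µM DAPI and incubated 40 min at RT. GTP (1 mM) was then added, and assembly was followed by DAPI fluorescence at 37 °C.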

With `C[C@@H]1NC(=O)Nc2nc3ccccn3c2C1=O`, the growth at 10 µM in the experiment with MDA-MB-435 was 86%. In the experiment filed under Ovis aries, this compound registered an inhibition of 8%.

For the compound `C[C@@H]1NC(c2ccc([N+](=O)[O-])cc2)=Nc2nc3ccccn3c2C1=O`, the growth at 10 µM with MDA-MB-435 was found to be 99%. In the experiment listed under Ovis aries, the inhibition turned out to be 30%.

Source of the values: ChEMBL document CHEMBL3124806, “Imidazopyridine-fused [1,3]-diazepinones: synthesis and antiproliferative activity” (Eur J Med Chem, 2014).
